What was measured:
[1] = Pharmacokinetic study in rats after intravenous oncrasin-266 formulation; format: in vivo, Sprague-Dawley rats; conditions: mean ± SD, n=5; for AUC / Cmax: rat plasma; for Cl / Vd / t1/2: rat
In short: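 Male adult Sprague-Dawley rats received the prodrug formulation IV through a jugular vein cannula at 10, 25 or 50 mg/kg (n=5 per dose). Blood (200 μL) was drawn predose and at 0.0167 to 48 h into heparinized tubes. Plasma was spun at 20,800 x g for 3 min and kept at −80°C. Urine was collected over 0–24 h. Analytes were quantified by validated LC-MS/MS. Each rat's profile was analysed noncompartmentally.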

[2] = Stability of processed sample; format: in vitro ADME, rat; conditions: plasma extracts; for Deviation from nominal concentration after 24 h in the auto-sampler: 24 h at 15°C (data not shown); for Auto-sampler at 15°C (1h) stability, percent of nominal concentration: n=3, mean ± SD
In short: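 Spiked rat plasma (50 μL) was mixed with 100 μL acetonitrile internal-standard working solution (125 ng/mL) and centrifuged at 20,800 x g for 5 min at 4°C. The supernatant extracts were held in the auto-sampler at 15°C for 1 h and 24 h. They were then compared with freshly obtained extracts at low and high QC levels in triplicate, by LC-MS/MS.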

[3] = Stability of oncrasins in rat plasma; format: in vitro ADME; conditions: for Stability after 2 h at room temperature: bench-top, 2 h (data not shown); for Three freeze-thaw cycles stability, percent of nominal concentration: freeze −80°C / thaw RT; for Three freeze-thaw cycles stability, percent of nominal concentration / Long term -80°C (14 days) stability, percent of nominal concentration / Short-term (1h) stability, percent of nominal concentration: n=3, mean ± SD; for Short-term (1h) stability, percent of nominal concentration: room temperature bench-top 1 h
In short: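 Blank rat plasma was spiked at low and high QC levels, three replicates per level, then measured by LC-MS/MS against freshly prepared samples at the same concentrations. Results are percent of nominal. Short-term bench-top: room temperature for 1, 2 and 3 h. Freeze-thaw: three cycles of −80°C freezing and room-temperature thawing. Long-term: 14 days of storage.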

[4] = analyte after I.V. oncrasin-266 formulation 10 mg/kg
[5] = analyte after I.V. oncrasin-266 formulation 25 mg/kg
[6] = analyte after I.V. oncrasin-266 formulation 50 mg/kg

Row | SMILES | AUC [1, 4] [ng·h/mL] | Cmax [1, 4] [ng/mL] | AUC [1, 5] [ng·h/mL] | Cmax [1, 5] [ng/mL] | AUC [1, 6] [ng·h/mL] | Cmax [1, 6] [ng/mL] | Cl [1, 4] [L/kg] | Vd [1, 4] [L/kg] | t1/2 [1, 4] [h] | Cl [1, 5] [L/kg] | Vd [1, 5] [L/kg] | t1/2 [1, 5] [h] | Cl [1, 6] [L/kg] | Vd [1, 6] [L/kg] | t1/2 [1, 6] [h] | Deviation from nominal concentration after 24 h in the auto-sampler [2] [%] | Stability after 2 h at room temperature [3] | further results
1 | O=Cc1cn(Cc2cccc(Cl)c2)c2ccccc12 [NSC-741908] | 500 ± 420 | 1560 ± 1550 | 110 ± 30 | 330 ± 120 | 680 ± 420 | 2140 ± 1730 | 75.73 ± 86.14 | 47.04 ± 33.52 | 1.19 ± 0.93 | 254.62 ± 108.12 | 443.15 ± 71.91 | 1.31 ± 0.39 | 103.60 ± 67.32 | 137.64 ± 33.49 | 1.16 ± 0.52 | ≤ 15 | remained stable | Auto-sampler at 15°C (1h) stability, percent of nominal concentration ([2]; nominal 1 ng/mL): 113.44 ± 6.90%; Auto-sampler at 15°C (1h) stability, percent of nominal concentration ([2]; nominal 100 ng/mL): 100.25 ± 2.67%; Three freeze-thaw cycles stability, percent of nominal concentration ([3]; nominal 1 ng/mL): 110.20 ± 6.79%; Three freeze-thaw cycles stability, percent of nominal concentration ([3]; nominal 100 ng/mL): 95.15 ± 4.53%; Long term -80°C (14 days) stability, percent of nominal concentration ([3]; nominal 1 ng/mL): 112.67 ± 2.45%; Long term -80°C (14 days) stability, percent of nominal concentration ([3]; nominal 100 ng/mL): 93.46 ± 5.62%; Short-term (1h) stability, percent of nominal concentration ([3]; nominal 1 ng/mL): 101.00 ± 12.58%; Short-term (1h) stability, percent of nominal concentration ([3]; nominal 100 ng/mL): 99.21 ± 5.62%
2 | OCc1cn(Cc2cccc(Cl)c2)c2ccccc12 [Oncrasin-72] | 2220 ± 330 | 15550 ± 5330 | 7150 ± 1960 | 52440 ± 16750 | 23700 ± 7950 | 54790 ± 30600 | 4.56 ± 0.7 | 45.06 ± 16.70 | 7.01 ± 2.81 | 3.62 ± 0.77 | 42.55 ± 24.3 | 7.74 ± 3.95 | 2.30 ± 0.74 | 27.78 ± 10.36 | 8.28 ± 1.34 | ≤ 15 | remained stable | Auto-sampler at 15°C (1h) stability, percent of nominal concentration ([2]; nominal 2 ng/mL): 94.90 ± 2.54%; Auto-sampler at 15°C (1h) stability, percent of nominal concentration ([2]; nominal 200 ng/mL): 98.05 ± 6.15%; Three freeze-thaw cycles stability, percent of nominal concentration ([3]; nominal 2 ng/mL): 97.53 ± 5.94%; Three freeze-thaw cycles stability, percent of nominal concentration ([3]; nominal 200 ng/mL): 101.23 ± 10.03%; Long term -80°C (14 days) stability, percent of nominal concentration ([3]; nominal 2 ng/mL): 95.02 ± 8.54%; Long term -80°C (14 days) stability, percent of nominal concentration ([3]; nominal 200 ng/mL): 89.14 ± 0.49%; Short-term (1h) stability, percent of nominal concentration ([3]; nominal 2 ng/mL): 94.87 ± 5.31%; Short-term (1h) stability, percent of nominal concentration ([3]; nominal 200 ng/mL): 110.55 ± 3.0%
